ChEMBL document CHEMBL4373712, “Bioactivatable Pseudotripeptidization of Cyclic Dipeptides To Increase the Affinity toward Oligopeptide Transporter 1 for Enhanced Oral Absorption: An Application to Cyclo(l-Hyp-l-Ser) (JBP485)” (J Med Chem, 2019)
pIC50: −log10 of the molar value.

Tests used:
[1] = Half life in pH 7.2 phosphate buffer at 5 mM by HPLC analysis; assay type: physicochemical
In short: (§1)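 Compound at 5 mM in 0.1 M HCl, pH 4.5 acetate buffer, pH 5.8/6.8/7.2 phosphate buffers, SGF (pH 1.2) and SIF (pH 6.8), prepared per Chinese Pharmacopoeia. Samples taken at 0-20 h and analyzed by HPLC-UV. k = 2.303×slope of log C versus time; t1/2 = 0.693/k.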

[2] = Half life in pH 5.8 phosphate buffer at 5 mM by HPLC analysis; assay type: physicochemical; in short: as §1
[3] = Tmax in Sprague-Dawley rat assessed as JBP485 level at 12 mg/kg equiv of JBP485 administered orally by UPLC-MS/MS analysis; assay type: ADME, organism-based; conditions: in vivo, po
In short: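 Fasted male SD rats (200–250 g), oral 12 mg/kg (prodrugs calculated as JBP485). Jugular blood 0.083–10 h, centrifuged, plasma JBP485 by UPLC-MS/MS; n=6.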

[4] = target: T1, Solute carrier family 15 member 1 (Homo sapiens, UniProt P46059); assay: Substrate activity at PEPT1 in human Caco2 cells assessed as inhibition of Gly-Sar uptake measured after 10 mins by UPLC-MS/MS analysis; assay type: cell-based
T1 sequence (P46059 whole entry): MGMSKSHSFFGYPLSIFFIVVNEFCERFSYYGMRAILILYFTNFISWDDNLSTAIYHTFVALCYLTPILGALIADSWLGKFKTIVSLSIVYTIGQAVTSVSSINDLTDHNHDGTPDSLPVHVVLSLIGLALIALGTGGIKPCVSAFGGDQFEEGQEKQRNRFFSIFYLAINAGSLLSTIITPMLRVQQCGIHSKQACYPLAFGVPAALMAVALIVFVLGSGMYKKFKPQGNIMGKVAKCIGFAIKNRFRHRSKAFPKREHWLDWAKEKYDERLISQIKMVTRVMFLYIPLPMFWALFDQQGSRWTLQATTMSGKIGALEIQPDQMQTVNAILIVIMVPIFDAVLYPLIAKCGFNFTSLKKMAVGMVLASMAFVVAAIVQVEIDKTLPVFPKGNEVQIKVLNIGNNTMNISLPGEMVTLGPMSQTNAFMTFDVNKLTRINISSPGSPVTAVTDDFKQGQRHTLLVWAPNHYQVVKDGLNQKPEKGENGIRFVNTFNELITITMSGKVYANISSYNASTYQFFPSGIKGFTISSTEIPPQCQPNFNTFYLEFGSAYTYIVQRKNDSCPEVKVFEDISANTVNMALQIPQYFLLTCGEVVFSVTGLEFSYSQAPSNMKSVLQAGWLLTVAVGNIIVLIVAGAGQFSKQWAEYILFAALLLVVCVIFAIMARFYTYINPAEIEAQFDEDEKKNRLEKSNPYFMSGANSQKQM
In short: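 Caco-2 cells with 0.5 mM Gly-Sar probe substrate and competitor at 0.5–50 mM. IC50 by nonlinear fitting; n=3.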

[5] = Half life in pH 4.5 acetate buffer at 5 mM by HPLC analysis; assay type: physicochemical; in short: as §1
[6] = target: T2, Solute carrier organic anion transporter family member 2B1 (Homo sapiens, UniProt O94956); assay: Substrate activity at OATPB in human Caco2 cells assessed as protein-mediated drug uptake at 0.5 mM measured after 10 mins in absence of OATPB substrate captopril by UPLC-MS/MS analysis; conditions: caco-2, 10 min, 500 µM
T2 sequence (O94956 whole entry): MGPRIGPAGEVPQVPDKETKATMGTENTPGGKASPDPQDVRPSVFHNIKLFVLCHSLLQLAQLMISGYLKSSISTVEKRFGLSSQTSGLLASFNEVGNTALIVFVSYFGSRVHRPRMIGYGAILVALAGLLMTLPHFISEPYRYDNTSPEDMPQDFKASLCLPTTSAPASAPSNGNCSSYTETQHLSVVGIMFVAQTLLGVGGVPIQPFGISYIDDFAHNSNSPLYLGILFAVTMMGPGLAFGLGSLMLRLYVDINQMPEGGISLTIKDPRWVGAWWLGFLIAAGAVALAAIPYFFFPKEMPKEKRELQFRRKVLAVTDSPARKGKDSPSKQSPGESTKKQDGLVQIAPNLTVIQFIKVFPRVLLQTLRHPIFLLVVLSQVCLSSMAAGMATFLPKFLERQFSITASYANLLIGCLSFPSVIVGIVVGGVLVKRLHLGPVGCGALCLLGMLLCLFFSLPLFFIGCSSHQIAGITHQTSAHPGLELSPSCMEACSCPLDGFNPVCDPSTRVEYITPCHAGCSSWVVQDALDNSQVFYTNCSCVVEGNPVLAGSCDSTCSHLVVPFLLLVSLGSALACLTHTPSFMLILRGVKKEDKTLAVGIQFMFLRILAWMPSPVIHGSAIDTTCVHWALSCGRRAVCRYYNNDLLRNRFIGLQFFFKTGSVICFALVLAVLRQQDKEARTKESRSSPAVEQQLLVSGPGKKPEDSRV

[7] = Terminal half life in Beagle dog assessed as JBP485 level at 12 mg/kg equiv of JBP485 administered orally by UPLC-MS/MS analysis; assay type: ADME, organism-based, Canis lupus familiaris; conditions: in vivo, po
In short: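 Male beagle dogs, 2 years old, 8–10 kg, dosed orally at 12 mg/kg (prodrug calculated as JBP485) in aqueous solution. Jugular blood taken 0.167–8 h into heparin, centrifuged, plasma JBP485 by UPLC-MS/MS; n=6.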

[8] = AUC (0 to t) in Sprague-Dawley rat assessed as JBP485 level at 12 mg/kg equiv of JBP485 administered orally by UPLC-MS/MS analysis; assay type: ADME, organism-based; conditions: in vivo, po
In short: (§2)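 Male SD rats, 200-250 g, fasted 12 h with water, n=6. Oral dose of 12 mg/kg as JBP485 equivalent; dose-effect arms at 12 and 100 mg/kg. JBP485 given iv at 6 mg/kg as the reference. Jugular blood taken at 0.083-10 h. Plasma JBP485 by UPLC-MS/MS. Absolute F = (AUCpo×Div)/(AUCiv×Dpo)×100%, using AUC0-t.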

[9] = Half life in Sprague-Dawley rat intestinal homogenates at 5 mM by HPLC analysis; assay type: ADME, tissue-based, Intestine
In short: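 Jejunum and liver homogenates from male SD rats in pH 7.4 PBS, adjusted to 200 µg/mL protein, and rat plasma. Each incubated with compound at 5 mM at 37 °C.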

[10] = Half life in 0.1 M HCl at 5 mM by HPLC analysis; assay type: physicochemical; in short: as §1
[11] = AUC (0 to t) in Sprague-Dawley rat at 6 mg/kg, iv by UPLC-MS/MS analysis; assay type: ADME, organism-based; conditions: in vivo; in short: as §2
[12] = Cmax in Sprague-Dawley rat assessed as JBP485 level at 12 mg/kg, po by LC-MS/MS analysis; assay type: ADME, organism-based; parameters: dose 12 mg/kg, route oral; conditions: in vivo; in short: as §2
[13] = Cmax in Sprague-Dawley rat at 6 mg/kg, iv by UPLC-MS/MS analysis; assay type: ADME, organism-based; parameters: dose 6 mg/kg, route intravenous; conditions: in vivo; in short: as §2

SMILES	half-life at 5000 µM [1] [h]	half-life at 5000 µM [2] [h]	Tmax [3] [h]	pIC50 [4]	half-life at 5000 µM [5] [h]	Drug uptake [6]	beta t1/2 [7] [h]	AUCt [8] [nM/ml.hr]	half-life at 5000 µM [9] [h]	half-life at 5000 µM [10] [h]	AUCt [11] [µM·h]	Cmax [12] [nM/ml]	Cmax [13] [nM/ml]
CC(C)[C@H](N)C(=O)OC[C@@H]1NC(=O)[C@@H]2C[C@@H](O)CN2C1=O	5.5	> 20	0.57	2.54	> 20	Not Active	1.68	194.47	< 0.16	> 20	–	–	–
O=C1N[C@@H](CO)C(=O)N2C[C@H](O)C[C@@H]12	> 20	> 20	–	1.74	> 20	Not Active	–	–	> 20	> 20	194	27.84	334.91
